Reference: ChEMBL document CHEMBL1122501, “Potential antiatherosclerotic agents. 2. (Aralkylamino)- and (alkylamino) benzoic acid analogues of cetaben” (1983)
Values joined by “and” are separate entries in the source; they are usually repeats but may differ in a detail not shown here. Identical values can stand only once.

Legend:
[1] = system: Rattus norvegicus; experiment: In vivo Sterol lowering activity at dose as 0.025 % of the diet; assay type: functional
Outline: (§1)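 Male CFE or CD-1 Sprague-Dawley rats, 140-150 g; 8 per control group, 4 per test group. Compound mixed into ground chow (w/w) via MeOH-CHCl3 (1:3) solution, solvent evaporated; controls got solvent-treated chow. Fed ad libitum 5 days, food intake monitored, killed fed and bled. Serum sterols and triglycerides by adapted autoanalyzer methods; mean percent of control, Student's t test.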

[2] = system: Rattus norvegicus; experiment: In vivo Sterol lowering activity at dose as 0.05 % of the diet; assay type: functional; outline: as §1
[3] = system: Rattus norvegicus; experiment: In vivo Sterol lowering activity at dose as 0.10 % of the diet.; assay type: functional; outline: as §1
[4] = system: Rattus norvegicus; experiment: In vivo triglyceride lowering activity dosed at 0.05 % of the diet; assay type: functional; outline: as §1
[5] = system: Rattus norvegicus; experiment: In vivo triglyceride lowering activity, dosed at 0.10 % of the diet.; assay type: functional; outline: as §1
[6] = target: T1, Sterol O-acyltransferase 1 (Rattus norvegicus) (UniProt O70536); experiment: In vitro inhibitory activity against acyl coenzyme A:cholesterol acyltransferase (ACAT); design: concentration or dose not given beside the values; conditions: concentration not given here
T1 sequence (whole entry): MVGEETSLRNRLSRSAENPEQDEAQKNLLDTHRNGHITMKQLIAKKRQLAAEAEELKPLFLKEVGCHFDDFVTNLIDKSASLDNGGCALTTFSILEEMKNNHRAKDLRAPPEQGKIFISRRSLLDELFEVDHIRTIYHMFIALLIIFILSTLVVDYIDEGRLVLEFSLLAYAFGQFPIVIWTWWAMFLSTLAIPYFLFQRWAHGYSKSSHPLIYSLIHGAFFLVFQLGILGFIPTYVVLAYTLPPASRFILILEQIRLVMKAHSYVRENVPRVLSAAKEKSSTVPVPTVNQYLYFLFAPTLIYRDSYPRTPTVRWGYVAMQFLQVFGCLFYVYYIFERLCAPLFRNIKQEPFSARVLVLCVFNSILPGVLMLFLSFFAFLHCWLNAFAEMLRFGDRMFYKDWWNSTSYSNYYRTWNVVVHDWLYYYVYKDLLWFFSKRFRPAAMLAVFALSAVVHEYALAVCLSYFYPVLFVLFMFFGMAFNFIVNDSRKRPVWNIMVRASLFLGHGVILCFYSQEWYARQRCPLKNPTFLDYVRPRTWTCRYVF
Outline: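 ACAT enzyme from rat adrenal homogenate in 0.2 M KH2PO4 buffer pH 7.4, 1000g 15 min 5 °C supernatant (microsomal fraction). Supernatant + BSA (50 mg/mL) + compound at final 5.2 μg/mL + buffer preincubated 10 min 37 °C; [14C]oleoyl-CoA (0.4 μCi) added, 30 min 37 °C. Lipids extracted, TLC; cholesteryl ester zone counted. Mean % inhibition vs no-compound control; Student's t test.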

[7] = system: Rattus norvegicus; experiment: In vivo Triglyceride lowering activity at dose as 0.025 % of the diet; assay type: functional; outline: as §1
[8] = system: Rattus norvegicus; experiment: In vivo sterol lowering activity dosed at 0.10 % of the diet; assay type: functional; outline: as §1
[9] = system: Rattus norvegicus; experiment: In vivo triglyceride lowering activity dosed at 0.10 % of the diet; assay type: functional; outline: as §1
[10] = system: Rattus norvegicus; experiment: In vivo triglyceride lowering activity, dosed at 0.03 % of the diet; assay type: functional; outline: as §1
[11] = system: Rattus norvegicus; experiment: In vivo triglyceride lowering activity, dosed at 0.01 % of the diet.; assay type: functional; outline: as §1
[12] = system: Rattus norvegicus; experiment: In vivo Sterol lowering activity at dose as 0.01 % of the diet.; assay type: functional; outline: as §1
[13] = system: Rattus norvegicus; experiment: In vivo Sterol lowering activity at dose as 0.03 % of the diet; assay type: functional; outline: as §1
[14] = system: Rattus norvegicus; experiment: In vivo Triglyceride lowering activity at dose as 0.03 % of the diet.; assay type: functional; outline: as §1
[15] = system: Rattus norvegicus; experiment: In vivo Triglyceride lowering activity at dose as 0.01 % of the diet; assay type: functional; outline: as §1
[16] = system: Rattus norvegicus; experiment: In vivo Sterol lowering activity at dose as 0.03 % of the diet.; assay type: functional; outline: as §1

Structure (SMILES)	inhibition [6]	Diet [1]	Diet [2]	serum sterol, percent of control [3]	Diet [4]	Diet [5]	Diet [7]	serum sterol, percent of control [8]	serum triglycerides, percent of control [9]	serum triglycerides, percent of control [10]	Diet [11]	serum sterol, percent of control [12]	Diet [13]	Diet [14]	Diet [15]	serum sterol level, percent of control [16]
CCCCCCNc1ccc(C(=O)OCC)cc1		79%	80%	87%	76% and 73%	86%										
O=C([O-])c1ccc(NCc2ccc(Cl)cc2)cc1.[Na+]				83%					67%	61%	70%	91%	90%			
O=C(O)c1ccc(NCCCc2ccc(F)cc2)cc1	16%			82%					61%		94%	83%	82%	90%		
C=CCCCCCCCC/C=C/CCCNc1ccc(C(=O)O)cc1		<86%	<81%		79%		<71%	<80%	88%							
CCCCCCCCC/C=C/CCCNc1ccc(C(=O)O)cc1		<86%	<83%		97%		85%	<79%	75%							
CCCCCCCCCCCCCCCCCCNc1ccc(C(=O)O)cc1		<86%	94%		<71%		<70%	<82%	<60%							
CCCCCCCCCCCCCCNc1ccc(C(=O)O)cc1		93%	90%		<50%		<65%	89%	<53%							
O=C(O)c1ccc(NCCCCCCc2cccs2)cc1	31%							76%	57%	63%		90%	83%		58%	
CCCCCCCCCCCCCNc1ccc(C(=O)O)cc1		95%	<87%		<36%		<54%	<84%	<60%							
CCCCCCCCCCCCNc1ccc(C(=O)O)cc1		<86%	<80%					<89%	<32%	<40%					<51%	
CCCCCCCC/C=C\CCCCCCCCNc1ccc(C(=O)O)cc1		<88%	85%		<58%		<72%	<75%	<63%							
CCCCCCCCCCCCCCCNc1ccc(C(=O)OCC)cc1		<91%	<84%		<76%		88%	86%	<62%							
CCCCCCCC/C=C\CCCCCCCCNc1ccc(C(=O)OCC)cc1		<95%	99%		<57%		<68%	<96%	77%							
O=C(CCc1ccc(Cl)cc1)Nc1ccc(C(=O)O)cc1	33%			96%		100%					100%	104%		115%		104%
O=C(O)c1ccc(NCc2ccc(Cl)cc2)cc1								71%	52%		98%	89%	80%	72%		
CCCCCCCCCCCCCCCCCCCNc1ccc(C(=O)O)cc1		90%	96%		<46%		<52%	100%	<46%							
CCCCCCCCCC/C=C/CCCNc1ccc(C(=O)O)cc1		<84%	<82%		<83%		86%	<79%	83%							

More lines, main results first:

inhibition [6]	Structure (SMILES)	Diet [1]	Diet [2]	serum sterol, percent of control [3]	Diet [4]	Diet [5]	Diet [7]	serum sterol, percent of control [8]	serum triglycerides, percent of control [9]	serum triglycerides, percent of control [10]	Diet [11]	serum sterol, percent of control [12]	Diet [13]	Diet [14]	Diet [15]	serum sterol level, percent of control [16]
< 50%	C=CCCCCCCCC/C=C/CCCNc1ccc(C(=O)OCC)cc1	<87%	<85%		76%		90%	<85%	64%							
50%	CCOC(=O)c1ccc(NCCCc2cccc(Br)c2)cc1			94%		63%				60%	74%	84%	84%			
19%	CCOC(=O)c1ccc(NCCCc2ccc([N+](=O)[O-])cc2)cc1					73%		85%			81%	85%	81%	84%		
0%	Cc1ccc(CCC(=O)Nc2ccc(C(=O)O)cc2)cc1			91%		70%					75%	94%	83%	97%		
51%	CCOC(=O)c1ccc(NC(=O)/C=C/c2ccc(Cl)cc2)cc1			107%		80%					104%	98%		110%		107%
18%	O=C(O)c1ccc(NCCCc2ccc([N+](=O)[O-])cc2)cc1			96%		83%					78%	98%		75%		91%
17%	O=C(OCC(O)CO)c1ccc(NCCCc2ccc(Cl)cc2)cc1 (stereo unspecified)							81%	57%		78%	97%	88%	63%		
37%	CCOC(=O)c1ccc(NC(=O)CCCCC(=O)c2ccc(Cl)cc2)cc1			90%		96%					110%	90%		131%		88%
9%	CCOC(=O)c1ccc(NCCCc2ccccc2[N+](=O)[O-])cc1			89%		68%						93%		83%	70%	96%
< 51%	CCCCCCCCC/C=C/CCCNc1ccc(C(=O)OCC)cc1	<88%	<85%					<83%	79%	75%					78%	
15%	Nc1ccccc1CCCNc1ccc(C(=O)O)cc1			84%		92%					99%	121%		84%		96%
